ChEMBL document CHEMBL4020844, “Regio- and Stereospecific Synthesis of Oridonin D-Ring Aziridinated Analogues for the Treatment of Triple-Negative Breast Cancer via Mediated Irreversible Covalent Warheads” (J Med Chem, 2018)
Values belong to the molecule of their own block, whether it stands above or below them. Active and inactive are the calls of the source. No cut-off for these calls is given here.

Experiments:
[1] = Glutathione reactivity in pH 7.4 deuterated phosphate buffer at 10 mg after 20 hrs in presence of 1.5 to 2 equiv of GSH by 1H NMR analysis
[2] = system: MCF7; assay: Antiproliferative activity against human MCF7 cells after 72 hrs by MTT assay; type: functional, cell-based
Procedure, shortened: (§1)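 MTT proliferation assay. Cells were seeded at 1 × 10^4 per well and exposed to DMSO or compound at 0.1, 0.33, 1.0, 3.3 and 10 μM for 72 h. MTT reagent was added, and OD at 560 nm was read after 1 h at 37°C. Each concentration was tested in quadruplicate wells.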

[3] = system: MDA-MB-231; assay: Antiproliferative activity against human MDA-MB-231 cells after 72 hrs by MTT assay; type: functional, cell-based; procedure, shortened: as §1
[4] = Drug level in pH 7.4 deuterated phosphate buffer treated with (2R,3'S,3a'R,3a1'R,6a'R,7'S,11'S,11a'S)-1-Acryloyl-7',11'-dihydroxy-5',5',8',8'-tetramethyldecahydro-2'H-spiro[aziridine-2,15'-[6a,11a](epoxymethano)[3,3a1]ethanophenanthro[1,10-de][1,3]-dioxin]-14'-one at 10 mg after 1 hr in presence of 1.5 to 2 equiv of GSH by HRMS analysis
[5] = Glutathione reactivity in pH 7.4 deuterated phosphate buffer assessed as reaction half life at 10 mg up to 10 mins in presence of 1.5 to 2 equiv of GSH by 1H NMR analysis; type: physicochemical
[6] = Drug level in pH 7.4 deuterated phosphate buffer treated with (2R,3'S,3a'R,3a1'R,6a'R,7'S,11'S,11a'S)-7',11'-Dihydroxy-5',5',8',8'-tetramethyldecahydro-2'H-spiro[aziridine-2,15'-[6a,11a]-(epoxymethano)[3,3a1]ethanophenanthro[1,10-de][1,3]dioxin]-14'-one at 10 mg after 5 hrs in presence of 1.5 to 2 equiv of GSH by HRMS analysis
[7] = system: Plasma; assay: Stability in rat plasma up to 5 hrs; type: ADME, cell-free
[8] = system: Plasma; assay: Stability in human plasma up to 5 hrs; type: ADME, cell-free
[9] = Stability in human microsomes; type: ADME, Microsome
[10] = Glutathione reactivity in pH 7.4 deuterated phosphate buffer assessed as reaction half life at 10 mg up to 24 hrs in presence of 1.5 to 2 equiv of GSH by 1H NMR analysis; type: physicochemical; conditions: pH 7.4, 24 h
[11] = Stability in mouse microsomes; type: ADME, Microsome
[12] = system: Plasma; assay: Stability in mouse plasma up to 5 hrs; type: ADME, cell-free
[13] = Stability in rat microsomes; type: ADME, Microsome
[14] = Glutathione reactivity in pH 7.4 deuterated phosphate buffer assessed as GSH adduct formation at 10 mg after 5 hrs in presence of 1.5 to 2 equiv of GSH by HRMS analysis
[15] = Glutathione reactivity in pH 7.4 deuterated phosphate buffer assessed as GSH adduct formation at 10 mg up to 10 mins in presence of 1.5 to 2 equiv of GSH by HRMS analysis
[16] = Toxicity in ip dosed ddYS mouse implanted with mouse ehrlich carcinoma cells administered once daily for 7 consecutive days measured for 40 days; type: organism-based; conditions: in vivo
[17] = system: MDA-MB-231; assay: Antitumor activity against human MDA-MB-231 cells xenografted in nude mouse assessed as tumor growth inhibition at 10 mg/kg, ip daily for 10 days; type: functional, organism-based
Procedure, shortened: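 Orthotopic model: female nude mice, 6–8 weeks old. MDA-MB-231 cells (1.0 × 10^6 in PBS) were injected into the no. 3 mammary fat pad, and mice were randomized into 4 groups. Once tumors reached 80–100 mm3, mice received 10 or 15 mg/kg daily by intraperitoneal injection in DMSO vehicle. Tumor volume (0.5 × L × W2) and body weight were measured daily. Mean ± SEM.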

[18] = Drug level in pH 7.4 deuterated phosphate buffer treated with oridonin at 10 mg up to 10 mins in presence of 1.5 to 2 equiv of GSH by HRMS analysis
[19] = Antiproliferative activity against human LX2 cells by alamar blue assay; type: functional, cell-based; conditions: LX-2
[20] = Potency index, ratio of oridonin IC50 to compound IC50 for human LX2 cells; type: functional

SMILES: O=C(O)C1CN1 (centres undefined)
- Drug metabolism [1]: Metabolite detected

SMILES: C=CCNc1nc2c(s1)CC(C)(C)[C@H]1[C@H](O)[C@]3(O)OC[C@@]21[C@@H]1CC[C@@H]2[C@@H](O)[C@@]13C(=O)C21CN1C(=O)OCC1c2ccccc2-c2ccccc21 (some centres undefined)
- Activity [2]: Active
- Activity [3]: Active

SMILES: CC1(C)O[C@@H]2[C@H]3CC[C@H]4[C@@]56CO[C@@](O1)([C@@H](O)[C@@H]5C(C)(C)CC[C@@H]6O)[C@@]24C(=O)C31CN1C(=O)CCSC[C@H](NC(=O)CC[C@H](N)C(=O)O)C(=O)NCC(=O)O (some centres undefined)
- Drug metabolism [4]: Metabolite detected

- Drug metabolism ([5]; in vitro, pH 7.4, 10 min): Metabolite_Detected
SMILES: C=C1C(=O)[C@]23[C@H](OC(=O)[C@H](C)N)[C@H]1CC[C@H]2[C@@]12CO[C@@]3(O)[C@@H](O)[C@@H]1C(C)(C)CC[C@@H]2O.O=C(O)C(F)(F)F

SMILES: CC1(C)O[C@@H]2[C@H]3CC[C@H]4[C@@]56CO[C@@](O1)([C@@H](O)[C@@H]5C(C)(C)CC[C@@H]6O)[C@@]24C(=O)C3(N)CSCC(NC(=O)CC[C@H](N)C(=O)O)C(=O)NCC(=O)O (some centres undefined)
- Drug metabolism [6]: Metabolite detected

- t1/2 ([5]; gsh, pH 7.4, 10 min): < 1 min
SMILES: C=C1C(=O)[C@@]23[C@@H]4OC(C)(C)O[C@@]25OC[C@@]2([C@H]([C@@H]5O)C(C)(C)CC[C@@H]2O)[C@@H]3CC[C@@H]14

SMILES: CC1(C)O[C@@H]2[C@H]3CC[C@H]4[C@@]56CO[C@@](O1)([C@@H](O)[C@@H]5C(C)(C)CC[C@@H]6O)[C@@]24C(=O)C31CN1 (some centres undefined)
- Stability [7]: Stable
- Stability [8]: Stable
- Stability [9]: Stable
- t1/2 [10]: 4 to 6 h
- Stability [11]: Stable
- Stability [12]: Stable
- Stability [13]: Stable
- Drug metabolism [14]: Metabolite detected

SMILES: C=C1C(=O)[C@]23[C@H](O)[C@H]1CC[C@H]2[C@@]12CO[C@]3(O)[C@@H](O)[C@@H]1C(C)(C)CC[C@@H]2O [ORIDONIN]
- Stability [7]: Stable
- Stability [8]: Stable
- Drug metabolism [15]: Metabolite detected
- Stability [9]: Stable
- Stability [11]: Stable
- Stability [12]: Stable
- Stability [13]: Stable
- half-life ([5]; deuterated phosphate buffer with glutathione (GSH), pH 7.4): < 1 min
- IC50 ([2]; MCF7, 72 h): 6.72 µM
- LD50 at 960 h [16]: 37.5 mg/kg
- IC50 ([3]; MDA-MB-231, 72 h): 29.4 µM
- TGI [17]: Active

SMILES: CCC(=O)N1CC12C(=O)[C@@]13[C@@H]4OC(C)(C)O[C@@]15OC[C@@]1([C@H]([C@@H]5O)C(C)(C)CC[C@@H]1O)[C@@H]3CC[C@H]42 (some centres undefined)
- Activity [2]: inactive
- Activity [3]: inactive

SMILES: CC1(C)CC[C@H](O)[C@]23CO[C@@](O)([C@@H](O)[C@H]12)[C@]12C(=O)C(CSCC(NC(=O)CC[C@H](N)C(=O)O)C(=O)NCC(=O)O)[C@H](CC[C@@H]31)[C@H]2O (some centres undefined)
- Drug metabolism [18]: Metabolite detected

SMILES: C=C1C(=O)[C@]23[C@H](O)[C@H]1CC[C@H]2[C@]12C=CCC(C)(C)[C@H]1[C@H](O)[C@]3(O)OC2
- IC50 [19]: 0.49 µM
- Ratio IC50 [20]: 10

SMILES: C=CCNc1nc2c(s1)CC(C)(C)[C@H]1[C@H](O)[C@]3(O)OC[C@@]21[C@@H]1CC[C@@H]2[C@@H](O)[C@@]13C(=O)C21CN1 (some centres undefined)
- Activity [2]: Active
- Activity [3]: Active
